# Experimental data: ChEMBL document CHEMBL1133529, “Solid-phase synthesis and biological evaluation of a combinatorial library of philanthotoxin analogues” (J Med Chem, 2000)
# Columns and labels:
# [1] = target: T1, Acetylcholine receptor; alpha1/beta1/delta/gamma (Homo sapiens, UniProt P02708+P07510+P11230+Q07001); experiment: Antagonist activity at human muscle-type nAChR (embryonic muscle) expressed in TE671 cells; (end value).; type: functional, cell-based, TE-671
# Outline: (§1)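 Whole-cell patch clamp of TE671 cells (embryonic muscle-type nAChR) at 17-23 °C. Pipette: 140 mM CsCl, 1 mM CaCl2, 11 mM EDTA, 5 mM HEPES pH 7.2. Compound co-applied with 10 µM acetylcholine as 1-s pulses ≥30 s apart; IC50 from peak and end currents.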
# [2] = target: T1, Acetylcholine receptor; alpha1/beta1/delta/gamma; experiment: Antagonist activity at human muscle-type nAChR (embryonic muscle) expressed in TE671 cells; (peak value).; type: functional, cell-based, TE-671; outline: as §1
# [3] = Tested for antagonist activity on non-NMDAR expressed in Xenopus Oocytes from rat brain mRNA.; type: functional, cell-based
# Outline: (§2)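 Xenopus laevis oocytes injected with rat brain RNA, kept at 18 °C ≥3 days, voltage-clamped at -80 mV. Bath saline: 120 mM NaCl, 2 mM KCl, 1.8 mM CaCl2, 10 mM HEPES pH 7.5. 100 µM kainic acid perfused 120 s, antagonist co-applied 40-80 s. IC50 from decrease of kainate-evoked current.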
# [4] = Tested for antagonist activity on non-NMDAR (expressed in Xenopus Oocytes) from rat brain mRNA.; type: functional, cell-based; outline: as §2
# T1 sequence (P02708 whole entry): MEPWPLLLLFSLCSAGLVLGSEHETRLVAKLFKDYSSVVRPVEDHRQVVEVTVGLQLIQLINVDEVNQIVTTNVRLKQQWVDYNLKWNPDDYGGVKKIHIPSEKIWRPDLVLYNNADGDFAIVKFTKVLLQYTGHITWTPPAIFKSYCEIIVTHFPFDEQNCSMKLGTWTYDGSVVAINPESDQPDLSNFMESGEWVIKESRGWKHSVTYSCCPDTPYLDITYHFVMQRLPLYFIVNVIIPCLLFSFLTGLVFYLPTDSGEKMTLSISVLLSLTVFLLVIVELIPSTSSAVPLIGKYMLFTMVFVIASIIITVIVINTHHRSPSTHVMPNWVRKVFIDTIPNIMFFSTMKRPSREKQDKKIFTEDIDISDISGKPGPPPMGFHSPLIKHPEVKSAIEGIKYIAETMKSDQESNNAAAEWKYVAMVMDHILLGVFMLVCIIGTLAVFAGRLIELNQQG
# T1 sequence (P07510 whole entry): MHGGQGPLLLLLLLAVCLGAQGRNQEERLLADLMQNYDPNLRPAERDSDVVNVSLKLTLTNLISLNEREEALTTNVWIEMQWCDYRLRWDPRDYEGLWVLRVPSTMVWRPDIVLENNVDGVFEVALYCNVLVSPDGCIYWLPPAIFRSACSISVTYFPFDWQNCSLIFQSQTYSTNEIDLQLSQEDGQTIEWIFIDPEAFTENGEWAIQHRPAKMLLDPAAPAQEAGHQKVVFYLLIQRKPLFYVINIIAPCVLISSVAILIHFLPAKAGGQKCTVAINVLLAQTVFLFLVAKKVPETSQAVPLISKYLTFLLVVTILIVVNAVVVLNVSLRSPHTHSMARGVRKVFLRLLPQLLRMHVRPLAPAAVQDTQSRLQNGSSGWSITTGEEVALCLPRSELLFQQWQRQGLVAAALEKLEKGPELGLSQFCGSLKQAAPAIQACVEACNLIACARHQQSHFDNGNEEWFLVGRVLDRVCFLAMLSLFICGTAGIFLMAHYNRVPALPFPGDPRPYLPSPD
# T1 sequence (P11230 whole entry): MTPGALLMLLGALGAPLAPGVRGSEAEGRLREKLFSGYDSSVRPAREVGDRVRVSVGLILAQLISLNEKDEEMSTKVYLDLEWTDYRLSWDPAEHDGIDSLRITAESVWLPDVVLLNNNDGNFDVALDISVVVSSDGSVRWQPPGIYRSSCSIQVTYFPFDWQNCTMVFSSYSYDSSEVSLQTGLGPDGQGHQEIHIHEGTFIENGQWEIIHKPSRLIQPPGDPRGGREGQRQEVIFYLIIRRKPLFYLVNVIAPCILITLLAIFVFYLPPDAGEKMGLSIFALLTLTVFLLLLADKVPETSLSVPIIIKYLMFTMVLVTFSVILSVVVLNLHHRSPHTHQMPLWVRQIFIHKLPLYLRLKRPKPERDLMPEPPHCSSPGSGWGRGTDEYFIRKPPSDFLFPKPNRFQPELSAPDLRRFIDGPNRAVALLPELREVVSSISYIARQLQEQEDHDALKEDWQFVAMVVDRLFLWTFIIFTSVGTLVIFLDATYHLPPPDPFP
# T1 sequence (Q07001 whole entry): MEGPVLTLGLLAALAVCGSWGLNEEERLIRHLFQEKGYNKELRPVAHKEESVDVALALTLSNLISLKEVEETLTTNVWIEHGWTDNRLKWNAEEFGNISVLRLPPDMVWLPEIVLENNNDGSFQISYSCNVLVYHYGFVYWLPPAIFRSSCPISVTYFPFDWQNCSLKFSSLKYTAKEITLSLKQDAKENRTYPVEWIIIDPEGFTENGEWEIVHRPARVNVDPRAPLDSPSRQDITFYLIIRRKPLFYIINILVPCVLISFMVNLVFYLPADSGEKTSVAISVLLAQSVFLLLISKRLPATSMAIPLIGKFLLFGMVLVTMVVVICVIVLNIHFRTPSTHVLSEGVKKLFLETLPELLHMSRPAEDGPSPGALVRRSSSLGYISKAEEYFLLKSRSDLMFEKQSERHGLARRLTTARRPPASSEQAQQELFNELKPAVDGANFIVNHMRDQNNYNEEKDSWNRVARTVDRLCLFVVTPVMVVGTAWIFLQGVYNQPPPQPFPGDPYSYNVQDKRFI
structure (smiles),measurement,setting,value
NCCCNCCCCNCCCNC(=O)[C@H](Cc1ccc(O)cc1)NC(=O)Cc1ccccc1,IC50,[1],22.3 µM
same,IC50,[2],249 µM
same,IC50,[3],0.015 µM
NCCCNCCCCNCCCNC(=O)[C@H](Cc1ccc(O)cc1)NC(=O)CC1CCCCC1,IC50,[1],13.2 µM
same,IC50,[2],86.9 µM
same,IC50,[3],0.18 µM
NCCCOCCCCOCCCNC(=O)[C@H](Cc1ccc(O)cc1)NC(=O)Cc1ccccc1,IC50,[1],12.6 µM
same,IC50,[2],35 µM
NCCCOCCCCOCCCNC(=O)[C@H](Cc1ccc(O)cc1)NC(=O)CC1CCCCC1,IC50,[1],5.69 µM
same,IC50,[2],25.9 µM
NCCCCCCCCCCCCNC(=O)[C@H](Cc1ccc(O)cc1)NC(=O)CC1CCCCC1,IC50,[1],151 µM
same,IC50,[2],> 1000 µM
NCCCCCCCCCCCCNC(=O)[C@H](Cc1ccc(O)cc1)NC(=O)Cc1ccccc1,IC50,[1],17.2 µM
same,IC50,[2],388 µM
NCCCNCCCCNCCCNC(=O)[C@H](Cc1cccc(O)c1)NC(=O)Cc1ccccc1,IC50,[1],10.1 µM
same,IC50,[2],98.2 µM
NCCCCCCCCCCCCNC(=O)[C@H](Cc1cccc(O)c1)NC(=O)Cc1ccccc1,IC50,[1],8.05 µM
same,IC50,[2],105 µM
NCCCOCCCCOCCCNC(=O)[C@H](Cc1cccc(O)c1)NC(=O)Cc1ccccc1,IC50,[1],25.3 µM
same,IC50,[2],50.9 µM
CCCC(=O)N[C@@H](Cc1ccc(O)cc1)C(=O)NCCCOCCCCOCCCN,IC50,[1],10.9 µM
same,IC50,[2],72.7 µM
same,IC50,[4],> 100 µM
CCCC(=O)N[C@@H](Cc1ccc(O)cc1)C(=O)NCCCCCCCCCCCCN,IC50,[1],0.79 µM
same,IC50,[2],15.1 µM
same,IC50,[4],> 100 µM
CCCC(=O)N[C@@H](Cc1cccc(O)c1)C(=O)NCCCOCCCCOCCCN,IC50,[1],42.6 µM
same,IC50,[2],110 µM
NCCCNCCCCNCCCNC(=O)[C@H](Cc1cccc(O)c1)NC(=O)CC1CCCCC1,IC50,[1],5.33 µM
same,IC50,[2],59.8 µM
NCCCOCCCCOCCCNC(=O)[C@H](Cc1cccc(O)c1)NC(=O)CC1CCCCC1,IC50,[1],4.47 µM
same,IC50,[2],30.7 µM
CCCC(=O)N[C@@H](Cc1cccc(O)c1)C(=O)NCCCCCCCCCCCCN,IC50,[1],2.43 µM
same,IC50,[2],104 µM
CCCC(=O)N[C@@H](Cc1cccc(O)c1)C(=O)NCCCNCCCCNCCCN,IC50,[1],117 µM
same,IC50,[2],> 1000 µM
CCCC(=O)N[C@@H](Cc1ccc(O)cc1)C(=O)NCCCNCCCCNCCCN [PHILANTHOTOXIN 343],IC50,[1],11.8 µM
same,IC50,[2],56.7 µM
same,IC50,[4],0.75 µM
